Data on 25 molecules can be found in ChEMBL document CHEMBL1125392, “Antitumor agents. 124. New 4 beta-substituted aniline derivatives of 6,7-O,O-demethylene-4'-O-demethylpodophyllotoxin and related compounds as potent inhibitors of human DNA topoisomerase II” (J Med Chem, 1992).

The term IC50 denotes the concentration that inhibits the measured activity by half. A lower IC50 goes with greater potency in that assay.

For one assay, the system named is Nucleic Acid. The assay can be described thus: Effect on cellular protein DNA complex formation(%) at 10 uM in comparison with etoposide. The assay is classed as functional.
Assay [1] has as its target DNA topoisomerase II (Homo sapiens) (UniProt P11388+Q02880). The assay can be described thus: Inhibition of human DNA Topoisomerase II. In kind it is protein assay. Summed up:
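Human DNA topoisomerase II catalytic inhibition was tested at five concentrations (10, 20, 25, 50 and 100 μM). ID50 was set from the degree of inhibition observed across these concentrations.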

Assay [2] in a line: Concentration required for 50% reduction in KB cell number after 3-day incubation. The assay is classed as functional, cell-based, Homo sapiens.

Structures are written as SMILES. Some results are limits rather than exact numbers.

Take `CCOC(=O)c1ccc(N[C@@H]2c3cc(O)c(O)cc3[C@@H](c3cc(OC)c(OC)c(OC)c3)[C@H]3C(=O)OC[C@@H]32)cc1`: the Complex formation in the assay on Nucleic Acid stood at 22%. In addition, the ID50 in assay [1] turned out to be 100 µM. Besides, the IC50 in assay [2] was more than 1.8 µM.
`COc1cc([C@@H]2c3cc4c(cc3[C@@H](Nc3ccc([N+](=O)[O-])cc3)[C@H]3COC(=O)[C@H]23)OCO4)cc(OC)c1O` came in with a Complex formation in the assay on Nucleic Acid of 323%. This molecule also gave a half-maximal inhibitory concentration (IC50) in assay [2] of 0.49 µM.
`CCOC(=O)c1ccc(N[C@@H]2c3cc(OC)c(OC)cc3[C@@H](c3cc(OC)c(O)c(OC)c3)[C@H]3C(=O)OC[C@@H]32)cc1` displayed a Complex formation in the assay on Nucleic Acid of 127%. In assay [1], the ID50 was found to be 100 µM. The IC50 in assay [2] is less than 0.7 µM.
`COc1cc([C@@H]2c3cc(O)c(O)cc3[C@@H](Nc3cccc(O)c3)[C@H]3COC(=O)[C@H]23)cc(OC)c1OC` displayed a Complex formation in the assay with Nucleic Acid of 4%. The ID50 in assay [1] was found to be 50 µM. In addition, in assay [2], the IC50 was more than 2 µM.
In the same order, the values of `COc1cc([C@@H]2c3cc(O)c(O)cc3[C@@H](Nc3ccc(F)cc3)[C@H]3COC(=O)[C@H]23)cc(OC)c1OC` are 11%, 50 µM and more than 2 µM.
In the same order, the values of `COc1cc([C@@H]2c3cc(O)c(O)cc3[C@@H](Nc3ccc(C#N)cc3)[C@H]3COC(=O)[C@H]23)cc(OC)c1OC` are 33%, more than 100 µM and more than 2 µM.
Consider `COc1cc([C@@H]2c3cc(O)c(O)cc3[C@@H](Nc3ccc([N+](=O)[O-])cc3)[C@H]3COC(=O)[C@H]23)cc(OC)c1O`, for which the Complex formation in the assay on Nucleic Acid was determined as 99%. For the same molecule, in assay [1], the ID50 turned out to be 20 µM. Besides, in assay [2], the midpoint of inhibition, the IC50, lay at 1.5 µM.
Regarding `COc1cc2c(cc1OC)[C@@H](Nc1ccc(F)cc1)[C@H]1COC(=O)[C@@H]1[C@@H]2c1cc(OC)c(OC)c(OC)c1`, in the assay on Nucleic Acid, the Complex formation was found to be 8%. Further, the ID50 in assay [1] was more than 100 µM. Besides, in assay [2], the IC50 was determined as 7.6 µM.
Regarding `COc1cc([C@@H]2c3cc(O)c(O)cc3[C@@H](Nc3ccc([N+](=O)[O-])cc3)[C@H]3COC(=O)[C@H]23)cc(OC)c1OC`, the Complex formation in the assay with Nucleic Acid stood at 23%. In addition, the ID50 in assay [1] is more than 100 µM. For the same molecule, the IC50 in assay [2] was more than 1.9 µM.
In the same order, the values of `COc1cc([C@@H]2c3cc(O)c(O)cc3[C@@H](Nc3cccc(O)c3)[C@H]3COC(=O)[C@H]23)cc(OC)c1O` are 18%, 20 µM and more than 2.1 µM.
In the same order, the values of `COc1cc2c(cc1OC)[C@@H](Nc1ccc([N+](=O)[O-])cc1)[C@H]1COC(=O)[C@@H]1[C@@H]2c1cc(OC)c(O)c(OC)c1` are 75%, 100 µM and 1.3 µM.
In turn, `CCOC(=O)c1ccc(N[C@@H]2c3cc(O)c(O)cc3[C@@H](c3cc(OC)c(O)c(OC)c3)[C@H]3C(=O)OC[C@@H]32)cc1` returned a Complex formation in the assay on Nucleic Acid of 138%. Besides, the ID50 in assay [1] is 20 µM. The molecule further had an IC50 in assay [2] of 1.46 µM.
`COc1cc([C@@H]2c3cc(O)c(O)cc3[C@@H](Nc3ccccc3)[C@H]3COC(=O)[C@H]23)cc(OC)c1O` returned a Complex formation in the assay with Nucleic Acid of 84%. In addition, the ID50 in assay [1] was 25 µM. In assay [2], this molecule came in with a half-inhibitory concentration (IC50) of more than 2.2 µM.
Turning to `CCOC(=O)c1ccc(N[C@@H]2c3cc4c(cc3[C@@H](c3cc(OC)c(O)c(OC)c3)[C@H]3C(=O)OC[C@@H]32)OCO4)cc1`, the Complex formation in the assay on Nucleic Acid turned out to be 207%. In assay [2], this molecule had a half-inhibitory concentration (IC50) of 0.84 µM.
The molecule `COc1cc2c(cc1OC)[C@@H](Nc1ccc(C#N)cc1)[C@H]1COC(=O)[C@@H]1[C@@H]2c1cc(OC)c(OC)c(OC)c1` came in with a Complex formation with Nucleic Acid of 12%. Also, the ID50 in assay [1] was more than 100 µM. Further, the IC50 in assay [2] came to 5.8 µM.
With `COc1cc2c(cc1OC)[C@@H](Nc1ccc(F)cc1)[C@H]1COC(=O)[C@@H]1[C@@H]2c1cc(OC)c(O)c(OC)c1`, the Complex formation in the assay with Nucleic Acid was determined as 108%. Further, the ID50 in assay [1] is 50 µM. In assay [2], this molecule yielded an IC50 of 0.78 µM.
As for `COc1cc([C@@H]2c3cc4c(cc3[C@@H](O[C@@H]3O[C@@H]5CO[C@@H](C)O[C@H]5[C@H](O)[C@H]3O)[C@H]3COC(=O)[C@H]23)OCO4)cc(OC)c1O` [ETOPOSIDE], in the assay on Nucleic Acid, the Complex formation was found to be 100%. This molecule had an IC50 in assay [2] of 0.2 µM.
Consider `COc1cc([C@@H]2c3cc(O)c(O)cc3[C@@H](Nc3ccc(C#N)cc3)[C@H]3COC(=O)[C@H]23)cc(OC)c1O`, for which the Complex formation in the assay with Nucleic Acid is 62%. The molecule further yielded an ID50 in assay [1] of 20 µM. The molecule also had an IC50 in assay [2] of 2 µM.
As to `CCOC(=O)c1ccc(N[C@@H]2c3cc(OC)c(OC)cc3[C@@H](c3cc(OC)c(OC)c(OC)c3)[C@H]3C(=O)OC[C@@H]32)cc1`, the Complex formation in the assay with Nucleic Acid came to 9%. Moreover, the ID50 in assay [1] was more than 100 µM. In addition, the IC50 in assay [2] came to 5.5 µM.
For `COc1cc([C@@H]2c3cc(O)c(O)cc3[C@@H](Nc3ccc(F)cc3)[C@H]3COC(=O)[C@H]23)cc(OC)c1O`, the Complex formation with Nucleic Acid worked out at 52%. The same molecule displayed an ID50 in assay [1] of 25 µM. The 50% inhibitory concentration (IC50) in assay [2] was more than 2.1 µM.
In the case of `COc1cc([C@@H]2c3cc(O)c(O)cc3[C@@H](Nc3ccccc3)[C@H]3COC(=O)[C@H]23)cc(OC)c1OC`, the Complex formation in the assay on Nucleic Acid is 9%. In addition, the ID50 in assay [1] stood at 50 µM. The same molecule gave a concentration for half-maximal inhibition (IC50) in assay [2] of more than 2.1 µM.
In turn, `COc1cc([C@@H]2c3cc4c(cc3[C@@H](Nc3ccc(C#N)cc3)[C@H]3COC(=O)[C@H]23)OCO4)cc(OC)c1O` gave a Complex formation in the assay on Nucleic Acid of 211%. Also, half-maximal inhibition in assay [2] (IC50) was put at 0.64 µM.
Regarding `COc1cc([C@@H]2c3cc4c(cc3[C@@H](Nc3ccc(F)cc3)[C@H]3COC(=O)[C@H]23)OCO4)cc(OC)c1O`, the Complex formation in the assay on Nucleic Acid turned out to be 213%. Further, the IC50 in assay [2] was 0.24 µM.
Molecule `COc1cc2c(cc1OC)[C@@H](Nc1ccc([N+](=O)[O-])cc1)[C@H]1COC(=O)[C@@H]1[C@@H]2c1cc(OC)c(OC)c(OC)c1` registered a Complex formation in the assay on Nucleic Acid of 8%. In assay [1], this molecule yielded an ID50 of more than 100 µM. Also, in assay [2], half-maximal inhibition (IC50) required 7.3 µM.
In the same order, the values of `COc1cc2c(cc1OC)[C@@H](Nc1ccc(C#N)cc1)[C@H]1COC(=O)[C@@H]1[C@@H]2c1cc(OC)c(O)c(OC)c1` are 125%, 50 µM and less than 0.77 µM.
